Calls of active or inactive are those of the source. No cut-off for these calls is given here.
Key:
Rhizopus arrhizus [1] = test: Antifungal activity against Rhizopus oryzae RHPOR2 assessed as reduction in microbial growth after 24 hrs by broth microdilution method; format: functional
Procedure, shortened: (§1)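 CLSI M38 broth microdilution in RPMI 1640 buffered to pH 7.0 with MOPS. Drugs were diluted in DMSO then medium; final range 0.032-16 mg/L. Conidia or sporangiospores came from 7-day potato dextrose agar cultures; diluted (2×) inocula were 0.9×10^4–4.7×10^4 CFU/mL. Incubation at 35 °C, read at 48 h except Zygomycetes at 24 h. MIC read visually as lowest concentration preventing 100% growth; duplicate.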

Rhizopus arrhizus [2] = test: Antifungal activity against Rhizopus oryzae RHPOR1 assessed as reduction in microbial growth after 24 hrs by broth microdilution method; format: functional; procedure, shortened: as §1
Fusarium sp. = test: Antifungal activity against Fusarium sp. assessed as reduction in microbial growth […] by broth microdilution method; format: functional
Mucor circinelloides = test: Antifungal activity against Mucor circinelloides MURI1 assessed as reduction in microbial growth after 24 hrs by broth microdilution method; format: functional; procedure, shortened: as §1
Scedosporium apiospermum = test: Antifungal activity against Scedosporium apiospermum SCAP1 assessed as reduction in microbial growth […] by broth microdilution method; format: functional
Candida albicans [3] = test: Inhibition of sterol biosynthesis in Candida albicans CAAL93 assessed as ergostadienol level at 10 ng/ml after 18 hrs by GC-MS analysis (reference value: 1.6%); format: functional; parameters: scale not given: the % may be the effect or the level left
Procedure, shortened: (§2)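 C. albicans CAAL93 blastospores were grown 18 h at 35 °C with stirring in 50 mL Sabouraud broth, with drug added before incubation. Cells were pelleted and saponified in ethanolic KOH at 80 °C for 60 min, and sterols extracted with hexane. Analysis by GC-MS (EI 70 eV, splitless injection at 250 °C, helium carrier); sterols identified by fragmentation pattern.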

Candida albicans [4] = test: Inhibition of sterol biosynthesis in Candida albicans CAAL93 assessed as fecosterol level at 10 ng/ml after 18 hrs by GC-MS analysis relative to control; format: functional; parameters: scale not given: the % may be the effect or the level left; procedure, shortened: as §2
[5] = tested on: Pichia kudriavzevii (Candida krusei); test: Antifungal activity against fluconazole-resistant Candida krusei CAKR8 assessed as reduction in microbial growth after 24 hrs by resazurin staining based spectrofluorometric method; conditions: CAKR8, 24 h
Candida albicans [6] = test: Inhibition of sterol biosynthesis in Candida albicans CAAL93 assessed as eburicol level at 10 ng/ml after 18 hrs by GC-MS analysis relative to control; format: functional; parameters: scale not given: the % may be the effect or the level left; procedure, shortened: as §2
Candida albicans [7] = test: Inhibition of sterol biosynthesis in Candida albicans CAAL93 assessed as lanosterol level at 10 ng/ml after 18 hrs by GC-MS analysis (reference value: 1.6%); format: functional; parameters: scale not given: the % may be the effect or the level left; procedure, shortened: as §2
Candida albicans [8] = test: Antifungal activity against Candida albicans DSY292 harboring Erg1l G464S/R467K/Y132 mutant infected in Swiss mouse assessed as survival at 15 mg/kg, po after 5 days; format: functional, organism-based; conditions: time 5.0 day
Procedure, shortened: (§3)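 Swiss mice (~25 g) immunosuppressed with prednisolone 30 mg/kg s.c. one day before challenge; day 0 i.v. infection with C. albicans blastoconidia (5.10⁶ yeast/mL, 100 µL). Oral dosing 1 h post-infection, once daily for 5 days, 10 mg/kg (CAAL93) or 15 mg/kg (DSY292), vehicle 40% DMSO/25% Tween80/35% olive oil. Mice given 50% grapefruit juice ad libitum. Survival followed 14 days (log-rank Mantel-Cox).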

Candida albicans [9] = test: Inhibition of sterol biosynthesis in Candida albicans CAAL93 assessed as other sterols level at 10 ng/ml after 18 hrs by GC-MS analysis (Rvb < 1%); format: functional; parameters: scale not given: the % may be the effect or the level left; procedure, shortened: as §2
Candida albicans [10] = test: Antifungal activity against Candida albicans CAAL93 infected in Swiss mouse assessed as survival at 10 mg/kg, po after 14 days relative to control; format: functional; conditions: 336 h, time 14 day; procedure, shortened: as §3
Candida albicans [11] = test: Inhibition of sterol biosynthesis in Candida albicans CAAL93 assessed as episterol level at 10 ng/ml after 18 hrs by GC-MS analysis (reference value: 2%); format: functional; parameters: scale not given: the % may be the effect or the level left; procedure, shortened: as §2
Candida albicans [12] = test: Inhibition of sterol biosynthesis in Candida albicans CAAL93 assessed as 14alpha-methylfecosterol level at 10 ng/ml after 18 hrs by GC-MS analysis relative to control; format: functional; parameters: scale not given: the % may be the effect or the level left; procedure, shortened: as §2
Candida albicans [13] = test: Antifungal activity against Candida albicans CAAL93 infected in Swiss mouse assessed as reduction in kidney fungal burden at 10 mg/kg, po after 14 days; format: functional, organism-based; conditions: time 14.0 day
Candida albicans [14] = test: Inhibition of sterol biosynthesis in Candida albicans CAAL93 assessed as ergosterol level at 10 ng/ml after 18 hrs by GC-MS analysis (reference value: 89.7%); format: functional; parameters: scale not given: the % may be the effect or the level left; procedure, shortened: as §2
Candida albicans [15] = test: Inhibition of sterol biosynthesis in Candida albicans CAAL93 assessed as zymosterol level at 10 ng/ml after 18 hrs by GC-MS analysis (reference value: 1.6%); format: functional; parameters: scale not given: the % may be the effect or the level left; procedure, shortened: as §2
[16] = tested on: Pichia kudriavzevii (Candida krusei); test: Antifungal activity against fluconazole-resistant Candida krusei CAKR7 assessed as reduction in microbial growth after 24 hrs by resazurin staining based spectrofluorometric method; conditions: CAKR7, 24 h
Aspergillus fumigatus [17] = test: Antifungal activity against Aspergillus fumigatus ASFU77 assessed as reduction in microbial growth after 48 hrs by resazurin staining based spectrofluorometric method; format: functional
Procedure, shortened: (§4)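 A. fumigatus conidia counted by microscope and inoculated at 10^4 cells mL⁻¹ in RPMI 1640 with 0.165 M MOPS, 2% glucose and antibiotics. Drugs were dissolved in DMSO (fluconazole in water), then diluted in medium. Plates ran 48 h at 37 °C, then resazurin for 20 h, read by fluorescence at ex 550/em 590 nm. MIC is 80% growth inhibition by linear regression; triplicate, mean±SD.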

Aspergillus fumigatus [18] = test: Antifungal activity against Aspergillus fumigatus ASFU7 assessed as reduction in microbial growth after 48 hrs by resazurin staining based spectrofluorometric method; format: functional; procedure, shortened: as §4
Aspergillus fumigatus [19] = test: Antifungal activity against Aspergillus fumigatus ASFU76 assessed as reduction in microbial growth after 48 hrs by resazurin staining based spectrofluorometric method; format: functional; procedure, shortened: as §4
Candida albicans [20] = test: Antifungal activity against fluconazole-resistant Candida albicans DSY292 harboring Erg1l G464S/R467K/Y132 mutant assessed as reduction in microbial growth after 24 hrs by resazurin staining based spectrofluorometric method; format: functional
Procedure, shortened: (§5)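 Broth microdilution in RPMI 1640 with 0.165 M MOPS, 2% glucose and antibiotics; yeast inoculum at 10³ cells mL⁻¹ final. Compounds were dissolved in DMSO (fluconazole in water) and diluted in medium, then incubated 24 h at 37 °C. Viability was read by resazurin fluorescence (ex 550/em 590 nm) after 4 h. MIC was taken as 50% growth inhibition, by linear regression; triplicate experiments.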

Nakaseomyces glabratus = test: Antifungal activity against fluconazole-sensitive Candida glabrata CAGL2 assessed as reduction in microbial growth after 24 hrs by resazurin staining based spectrofluorometric method; format: functional
Procedure, shortened: (§6)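 Yeasts in RPMI 1640 with 0.165 M MOPS, 2% glucose and antibiotics, final 10³ cells mL⁻¹. Drugs in DMSO (fluconazole in water) were diluted in medium. Plates ran 24 h at 37 °C, then resazurin for 4 h, fluorescence ex 550/em 590 nm. MIC is 50% growth inhibition by linear regression; triplicate, mean±SD.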

Candida albicans [21] = test: Antifungal activity against fluconazole-susceptible Candida albicans CAAL93 assessed as reduction in microbial growth after 24 hrs by resazurin staining based spectrofluorometric method; format: functional; procedure, shortened: as §6
Candida albicans [22] = test: Antifungal activity against fluconazole-resistant Candida albicans DSY735 over expression of CDR1/CDR2 assessed as reduction in microbial growth after 24 hrs by resazurin staining based spectrofluorometric method; format: functional; procedure, shortened: as §5
Candida albicans [23] = test: Antifungal activity against Candida albicans DSY292 harboring Erg1l G464S/R467K/Y132 mutant infected in Swiss mouse assessed as survival at 15 mg/kg, po after 8 days; format: functional, organism-based; conditions: time 8.0 day; procedure, shortened: as §3

| SMILES | MIC (Rhizopus arrhizus [1]) | MIC (Rhizopus arrhizus [2]) | MIC (Fusarium sp.) | MIC (Mucor circinelloides) | MIC (Scedosporium apiospermum) | MIC [5] | MIC [16] | MIC (Aspergillus fumigatus [17]) | MIC (Aspergillus fumigatus [18]) | other results |
| --- | --- | --- | --- | --- | --- | --- | --- | --- | --- | --- |
| C[C@@H]1[C@H](O)[C@@H](C)/C=C/C=C/C=C/C=C/C=C/C=C/C=C/[C@H](O[C@@H]2O[C@H](C)[C@@H](O)[C@H](N)[C@@H]2O)C[C@@H]2O[C@](O)(C[C@@H](O)C[C@@H](O)[C@H](O)CC[C@@H](O)C[C@@H](O)CC(=O)O[C@H]1C)C[C@H](O)[C@H]2C(=O)O [AMPHOTERICIN B] | 0.5 µg/mL | 0.19 µg/mL | 12 µg/mL | 0.19 µg/mL | > 8 µg/mL | – | – | – | – | – |
| OC(Cn1cncn1)(Cn1cncn1)c1ccc(F)cc1F [FLUCONAZOLE] | – | – | – | – | – | > 10 µg/mL | > 3 µg/mL | – | – | Activity (Candida albicans [3]): 3.2%; Activity (Candida albicans [4]): 2.8%; Activity (Candida albicans [6]): 2.2%; Activity (Candida albicans [7]): 13.1%; Survival (Candida albicans [8]): inactive; Activity (Candida albicans [9]): 7.3%; survival at 10 mg/kg (Candida albicans [10]): 100%; Activity (Candida albicans [11]): 8.8%; Activity (Candida albicans [12]): 2%; Activity (Candida albicans [13]): Active; Activity (Candida albicans [14]): 57.8%; Activity (Candida albicans [15]): 2.8% |
| C[C@@H](n1ncc2cc(-c3ccc(C#N)cc3)cn2c1=O)[C@](O)(Cn1cncn1)c1ccc(F)cc1F | 0.25 µg/mL | 0.125 µg/mL | 10 µg/mL | 0.75 µg/mL | > 16 µg/mL | 0.101 µg/mL | 0.058 µg/mL | > 100 µg/mL | > 100 µg/mL | MIC (Aspergillus fumigatus [19]): > 100 µg/mL |
| C[C@@H](n1ncc2cc(-c3ccccc3)cn2c1=O)[C@](O)(Cn1cncn1)c1ccc(F)cc1F | – | – | – | – | – | 0.014 µg/mL | 0.013 µg/mL | – | – | – |
| CCC(C)n1ncn(-c2ccc(N3CCN(c4ccc(OCC5COC(Cn6cncn6)(c6ccc(Cl)cc6Cl)O5)cc4)CC3)cc2)c1=O (configuration not stated) [ITRACONAZOLE] | 1.12 µg/mL | 0.19 µg/mL | > 16 µg/mL | 0.19 µg/mL | 0.5 µg/mL | – | – | > 100 µg/mL | 0.5 µg/mL | – |
| CC[C@@H]([C@H](C)O)n1ncn(-c2ccc(N3CCN(c4ccc(OC[C@@H]5CO[C@@](Cn6cncn6)(c6ccc(F)cc6F)C5)cc4)CC3)cc2)c1=O [POSACONAZOLE] | 0.5 µg/mL | 0.19 µg/mL | > 8 µg/mL | 0.19 µg/mL | 1.25 µg/mL | – | – | – | – | – |
| C[C@@H](n1ncc2cc(-c3ccc([N+](=O)[O-])cc3)cn2c1=O)[C@](O)(Cn1cncn1)c1ccc(F)cc1F | 0.25 µg/mL | 0.0625 µg/mL | 12 µg/mL | 0.25 µg/mL | > 16 µg/mL | 0.039 µg/mL | 0.066 µg/mL | – | – | – |
| C[C@@H](n1ncc2cc(Br)cn2c1=O)[C@](O)(Cn1cncn1)c1ccc(F)cc1F | 8 µg/mL | 4 µg/mL | > 16 µg/mL | 8 µg/mL | 4 µg/mL | 0.076 µg/mL | 0.251 µg/mL | 6.74 µg/mL | 6.66 µg/mL | MIC (Candida albicans [20]): 0.155 µg/mL; MIC (Nakaseomyces glabratus): 0.014 µg/mL; MIC (Candida albicans [21]): 2 ng/mL; MIC (Candida albicans [22]): 0.14 µg/mL |
| C[C@@H](c1ncncc1F)[C@](O)(Cn1cncn1)c1ccc(F)cc1F [VORICONAZOLE] | 8 µg/mL | – | 6 µg/mL | > 8 µg/mL | 0.5 µg/mL | 0.24 µg/mL | 0.817 µg/mL | – | – | Survival (Candida albicans [23]): inactive |
| C[C@@H](n1ncc2cccn2c1=O)[C@](O)(Cn1cncn1)c1ccc(F)cc1F | 8 µg/mL | 4 µg/mL | > 16 µg/mL | 16 µg/mL | > 16 µg/mL | 1.15 µg/mL | 0.625 µg/mL | – | – | – |

From ChEMBL document CHEMBL4680186, “New azole antifungals with a fused triazinone scaffold” (Eur J Med Chem, 2020)
